Activity calls are given as the source filed them. The calls are words filed in the database; no cut-off is given here.
How the values were obtained:
HEK293 [1] = test: Effect on Wnt/[…] reporter pathway in HEK293 cells expressing super(8X)TOPFlash reporter assessed as luciferase activity in presence of Wnt-3a; type: functional, cell-based; details: Homo sapiens
How it was run: (§1)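 HEK293 cells transfected with Super(8X)TOPFlash reporter plus renilla control; 24 h post-transfection, compound added over a dose range with or without Wnt-3a conditioned medium (1:1 vol/vol to growth medium); firefly luciferase read 36 h later, normalized to renilla; error bars SD.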

MDA-MB-231 [2] = test: Inhibition of migration of AMAP1 expressing human MDA-MB-231 cells at 2.5 uM relative to control; type: functional; set-up: scale not given: the % may be the effect or the level left
How it was run: (§2)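 Modified Boyden chambers, filter underside coated with 5 μg/cm² Matrigel; MDA-MB-231 cells (5,000/well) seeded upper chamber in RPMI1640 with 0.5% BSA plus compound, lower chamber DMEM with 10% FBS; after 12 h, cells on lower side counted by microscopy versus DMSO.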

HEK293 [3] = test: Effect on Wnt/[…] reporter pathway in HEK293 cells expressing super(8X)TOPFlash reporter plasmid assessed as luciferase activity; type: functional, Homo sapiens; how it was run: as §1
[4] = target: ADP-ribosylation factor 6 (Mus musculus) (UniProt P62331); test: Inhibition of ADP-ribosylation factor 6 activity in mouse NIH3T3 cells assessed as increase in endogenous ARF6-GTP level at 2.5 uM relative to control; type: cell-based
Chain of ADP-ribosylation factor 6 (Mus musculus) (P62331 whole entry): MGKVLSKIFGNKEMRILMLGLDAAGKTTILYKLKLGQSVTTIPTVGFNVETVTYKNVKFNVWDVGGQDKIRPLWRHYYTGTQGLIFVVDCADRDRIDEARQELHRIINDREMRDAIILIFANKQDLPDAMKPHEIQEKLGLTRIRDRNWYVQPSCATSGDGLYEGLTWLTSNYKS

MDA-MB-231 [5] = test: Inhibition of migration of AMAP1 expressing human MDA-MB-231 cells; type: functional, cell-based; how it was run: as §2
HEK293 [6] = test: Induction of Wnt-3a-induced Axin2 gene expression in HEK293 cells in presence of Wnt-3a; type: functional, cell-based; details: Homo sapiens
HEK293 [7] = test: Effect on Wnt/[…] reporter pathway in HEK293 cells expressing super(8X)TOPFlash reporter plasmid assessed as luciferase activity in presence of recombinant Wnt-3a; type: functional, cell-based; details: Homo sapiens
[8] = Activation of Wnt/[…] pathway in Xenopus embryos assessed as partial double axis formation at 10 uM in presence of XWnt-8 RNA after 24 hrs; type: functional
How it was run: (§3)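 XWnt-8 RNA (0.5 pg) co-injected with 10 nL of 10 μM compound (or 10 nL water) into one ventral blastomere at 16- to 32-cell stage; embryos kept 24 h, then scored for partial versus full double axis formation.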

HEK293 [9] = test: Effect on Wnt/[…] reporter pathway in HEK293 cells expressing superFOPFlash reporter plasmid assessed as luciferase activity at 0.11 to 25 uM in presence of Wnt-3a; type: functional, cell-based; details: Homo sapiens, 0.011 to 25 uM, in the assay text read “0.011 to 25 uM” for “0.11 to 25 uM”
How it was run: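 SuperFOPFlash reporter (mutated β-catenin/TCF sites) transfected into HEK293 cells; compound 0.011–25 μM given with Wnt-3a conditioned medium 24 h after transfection; luciferase read after 36 h, normalized to renilla.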

[10] = target: ADP-ribosylation factor GTPase-activating protein 1, ARFGAP1 (Homo sapiens) (UniProt Q8N6T3); test: Binding affinity to purified ARFGAP1 by surface plasmon resonance analysis
Chain of ADP-ribosylation factor GTPase-activating protein 1, ARFGAP1 (Homo sapiens) (Q8N6T3 whole entry, looked up): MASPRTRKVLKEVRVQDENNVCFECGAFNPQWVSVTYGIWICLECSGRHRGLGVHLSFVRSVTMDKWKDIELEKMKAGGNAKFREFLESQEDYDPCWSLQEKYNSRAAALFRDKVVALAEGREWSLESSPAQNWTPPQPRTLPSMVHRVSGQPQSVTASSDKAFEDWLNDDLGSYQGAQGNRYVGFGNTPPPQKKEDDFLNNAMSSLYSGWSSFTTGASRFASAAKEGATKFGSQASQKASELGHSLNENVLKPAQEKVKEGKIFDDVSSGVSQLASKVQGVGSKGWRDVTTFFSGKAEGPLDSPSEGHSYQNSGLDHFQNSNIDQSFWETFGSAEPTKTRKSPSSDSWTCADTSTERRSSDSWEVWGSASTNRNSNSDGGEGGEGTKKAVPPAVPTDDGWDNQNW

HEK293 [11] = test: Effect on Wnt/[…] reporter pathway in HEK293 cells expressing super(8X)TOPFlash reporter assessed as luciferase activity at 2.5 uM in presence of Wnt-3a; type: functional, Homo sapiens
How it was run: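 HEK293 cells (20,000/well) reverse-transfected with Super(8X)TOPFlash and pTK-RL (Fugene6), 24 h at 37°C; compound 2.5 μM plus Wnt-3a conditioned medium (1:1 vol/vol) added; Dual-Glo luciferase read 36 h later, fold activation normalized to renilla; mean of three independent data points.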

[12] = target: ADP-ribosylation factor 6 (Mus musculus) (UniProt P62331); test: Inhibition of ADP-ribosylation factor 6 activity in mouse NIH3T3 cells assessed as increase in endogenous ARF6-GTP level at 1 uM relative to control; type: cell-based
HEK293 [13] = test: Induction of Wnt-3a-induced DKK1 gene expression in HEK293 cells in presence of Wnt-3a; type: functional, cell-based; details: Homo sapiens
[14] = Activation of Wnt/[…] pathway in Xenopus embryos assessed as full axis formation at 10 uM in presence of XWnt-8 RNA after 24 hrs; type: functional; how it was run: as §3
HEK293 [15] = test: Reduction of super(8X)TOPFlash reporter activity in HEK293 cells at 0.25 uM in presence of Wnt-3a conditional medium relative to control; type: functional, Homo sapiens; set-up: scale not given: the % may be the effect or the level left
How it was run: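 HEK293 cells carrying the Super(8X)TOPFlash luciferase reporter, treated at 0.25 μM in Wnt-3a conditioned medium; reporter luciferase activity compared with DMSO-treated control cells under the same Wnt-3a stimulation.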

`CC1(C)Cc2cc(Oc3nc(NCc4ccccc4)c4ncn(Cc5ccc(-c6ccccc6)cc5)c4n3)ccc2O1` showed an EC50 (HEK293 [1]) of 1700 nM.
`O=[N+]([O-])c1ccc(-c2ccc(Cn3cnc4c(N[C@H](CO)Cc5ccccc5)nc(Oc5ccc6c(c5)CCC6)nc43)cc2)cc1` gave an EC50 (HEK293 [1]) of 1500 nM.
In the case of `OC[C@H](Cc1ccccc1)Nc1nc(Oc2ccc3c(c2)CCC3)nc2c1ncn2Cc1ccccc1`, the EC50 (HEK293 [1]) is reported as > 7100 nM.
Compound `OC[C@H](Cc1ccccc1)Nc1nc(Oc2cccc3ccccc23)nc2c1ncn2Cc1ccc(-c2ccccc2)cc1` has an EC50 (HEK293 [1]) of 4600 nM.
For `OC[C@@H](Cc1ccccc1)Nc1nc(Oc2ccc3c(c2)CCC3)nc2c1ncn2Cc1ccc(-c2ccccc2)cc1`, the EC50 (HEK293 [1]) was > 7100 nM.
With `OC[C@H](Cc1ccccc1)Nc1nc(NCc2ccc3c(c2)OCO3)nc2c1ncn2Cc1ccc(-c2ccccc2)cc1` the EC50 (HEK293 [1]) was > 7100 nM.
For `FC(F)(F)c1ccc(Cn2cnc3c(NCCc4ccccc4)nc(Oc4ccc5c(c4)CCC5)nc32)cc1`, the EC50 (HEK293 [1]) was > 7100 nM.
For `O=[N+]([O-])c1ccc(C[C@@H](CO)Nc2nc(Oc3ccc4c(c3)CCC4)nc3c2ncn3Cc2ccc(-c3ccccc3)cc2)cc1`, the EC50 (HEK293 [1]) was 400 nM.
Compound `[N-]=[N+]=Nc1ccc(C[C@@H](CO)Nc2nc(Oc3ccc4c(c3)CCC4)nc3c2ncn3Cc2ccc(-c3ccccc3)cc2)cc1` has an EC50 (HEK293 [1]) of 600 nM.
For `OC[C@H](Cc1ccccc1)Nc1nc(Oc2ccc3c(c2)CCC3)nc2c1ncn2Cc1ccc(-c2ccccc2)cc1`, the Activity (MDA-MB-231 [2]) was 80%, the Activity (HEK293 [3]) was 2 and the Activity [4] was “Active”. For the same compound, the Activity (MDA-MB-231 [5]) was “Dose-dependent effect”, the EC50 (HEK293 [1]) was 500 nM and the Activity (HEK293 [6]) was “Active”. The Activity (HEK293 [7]) was “Active”, the Activity [8] was 30.2% and the Activity (HEK293 [9]) was “inactive”. The Kd [10] was 620 nM, the Activity (HEK293 [11]) was 200 and the Activity [12] was “Active”. For the same compound, the Activity (HEK293 [13]) was “Active” and the Activity [14] was 20.9%.
In the case of `OC[C@H](Cc1ccccc1)Nc1nc(Oc2cccc(-c3ccccc3)c2)nc2c1ncn2Cc1ccc(-c2ccccc2)cc1`, the EC50 (HEK293 [1]) is reported as 3100 nM.
In the case of `C[C@H]1CCC/C=C/[C@@H]2C[C@H](O)C[C@H]2[C@H](O)/C=C/C(=O)O1` [BREFELDIN A], the Activity (HEK293 [15]) is reported as 50%.
With `OC[C@H](Cc1ccccc1)Nc1nc(Nc2cccc3ccccc23)nc2c1ncn2Cc1ccc(-c2ccccc2)cc1` the EC50 (HEK293 [1]) was > 7100 nM.
